The source of these data is ChEMBL document CHEMBL1156219, “Discovery of novel N-acylsulfonamide analogs as potent and selective EP3 receptor antagonists” (Bioorg Med Chem Lett, 2010).

The target in test [1] is T1, Prostaglandin E2 receptor EP3 subtype (Mus musculus, UniProt P30557).
T1 sequence (P30557 whole entry): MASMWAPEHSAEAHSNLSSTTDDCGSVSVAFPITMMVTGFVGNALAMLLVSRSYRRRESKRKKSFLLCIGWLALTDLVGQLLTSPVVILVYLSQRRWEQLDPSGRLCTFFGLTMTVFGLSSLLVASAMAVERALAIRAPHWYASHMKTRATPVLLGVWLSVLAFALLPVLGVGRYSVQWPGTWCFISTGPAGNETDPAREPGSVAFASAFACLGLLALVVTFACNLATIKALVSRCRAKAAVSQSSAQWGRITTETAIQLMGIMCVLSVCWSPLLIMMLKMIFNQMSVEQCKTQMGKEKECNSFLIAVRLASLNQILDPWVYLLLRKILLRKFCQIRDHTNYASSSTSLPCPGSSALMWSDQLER
Nature of the test: Displacement of [3H]PGE2 from mouse EP3 receptor expressed in CHO cells after 60 mins by scintillation counter. Type of test: cell-based.

Test [2] deals with T1, Prostaglandin E2 receptor EP3 subtype. Nature of the test: Antagonist activity at mouse EP3 receptor expressed in CHO cells assessed as inhibition of PGE2-induced increase in intracellular calcium level after 1 hr by FDSS in presence of 1% bovine serum albumin. Type of test: functional, cell-based.
Test [3] has as its system Rattus norvegicus. As to the kind of experiment: Inhibition of PGE2-induced uterine contraction in pregnant rat at 3 mg/kg, po after 4 hrs. Type of test: functional.
Test [4] has as its target Prostaglandin E2 receptor EP2 subtype (Mus musculus, UniProt Q62053). As to the kind of experiment: Displacement of [3H]PGE2 from mouse EP2 receptor expressed in CHO cells after 60 mins by scintillation counter. Type of test: cell-based.
Test [5] deals with T2, Prostaglandin E2 receptor EP1 subtype (Mus musculus, UniProt P35375).
T2 sequence (P35375 whole entry): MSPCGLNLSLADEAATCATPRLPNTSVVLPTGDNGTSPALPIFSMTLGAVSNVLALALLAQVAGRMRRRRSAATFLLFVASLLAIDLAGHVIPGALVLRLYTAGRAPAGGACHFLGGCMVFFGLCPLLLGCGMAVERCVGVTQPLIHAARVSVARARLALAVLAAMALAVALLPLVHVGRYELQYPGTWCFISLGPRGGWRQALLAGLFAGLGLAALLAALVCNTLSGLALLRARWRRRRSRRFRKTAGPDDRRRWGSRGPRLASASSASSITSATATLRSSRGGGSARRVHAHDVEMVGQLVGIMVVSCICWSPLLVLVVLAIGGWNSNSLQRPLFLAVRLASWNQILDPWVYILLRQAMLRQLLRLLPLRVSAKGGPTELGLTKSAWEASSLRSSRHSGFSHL
As to the kind of experiment: Displacement of [3H]PGE2 from mouse EP1 receptor expressed in CHO cells after 60 mins by scintillation counter. Type of test: cell-based.

Test [6] deals with Prostaglandin E2 receptor EP4 subtype (Mus musculus, UniProt P32240). Nature of the test: Displacement of [3H]PGE2 from mouse EP4 receptor expressed in CHO cells after 60 mins by scintillation counter. Type of test: cell-based.
Test [7] relates to Rattus norvegicus. Nature of the test: Inhibition of PGE2-induced uterine contraction in pregnant rat at 1 mg/kg, id. Type of test: functional. To be noted: route intraduodenal. The method, boiled down:
(§1)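 Pregnant rats received test agent intraduodenally (0.3 or 1 mg/kg tested). Uterine contraction was induced with PGE2 and suppression scored as % inhibition. Each value is the mean of two experiments.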

In test [8] the test system is Rattus norvegicus. As to the kind of experiment: Inhibition of PGE2-induced uterine contraction in pregnant rat at 0.3 mg/kg, id. Type of test: functional. To be noted: route intraduodenal. The method, boiled down:
as §1

Test [9] relates to Rattus norvegicus. Nature of the test: Inhibition of PGE2-induced uterine contraction in id dosed pregnant rat. Type of test: functional, organism-based. The method, boiled down: as §1

Molecules are shown by their SMILES. Some results are limits rather than exact numbers.

Chain of Prostaglandin E2 receptor EP2 subtype (Q62053 whole entry): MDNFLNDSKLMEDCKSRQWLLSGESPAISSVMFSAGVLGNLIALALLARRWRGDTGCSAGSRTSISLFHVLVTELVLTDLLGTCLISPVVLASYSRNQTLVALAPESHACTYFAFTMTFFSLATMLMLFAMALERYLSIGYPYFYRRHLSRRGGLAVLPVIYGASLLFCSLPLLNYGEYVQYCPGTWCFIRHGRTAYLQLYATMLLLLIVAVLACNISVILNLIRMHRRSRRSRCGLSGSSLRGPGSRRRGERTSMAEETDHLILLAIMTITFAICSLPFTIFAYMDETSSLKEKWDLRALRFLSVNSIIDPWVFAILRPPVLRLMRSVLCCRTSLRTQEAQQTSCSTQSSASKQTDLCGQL
Chain of Prostaglandin E2 receptor EP4 subtype (P32240 whole entry): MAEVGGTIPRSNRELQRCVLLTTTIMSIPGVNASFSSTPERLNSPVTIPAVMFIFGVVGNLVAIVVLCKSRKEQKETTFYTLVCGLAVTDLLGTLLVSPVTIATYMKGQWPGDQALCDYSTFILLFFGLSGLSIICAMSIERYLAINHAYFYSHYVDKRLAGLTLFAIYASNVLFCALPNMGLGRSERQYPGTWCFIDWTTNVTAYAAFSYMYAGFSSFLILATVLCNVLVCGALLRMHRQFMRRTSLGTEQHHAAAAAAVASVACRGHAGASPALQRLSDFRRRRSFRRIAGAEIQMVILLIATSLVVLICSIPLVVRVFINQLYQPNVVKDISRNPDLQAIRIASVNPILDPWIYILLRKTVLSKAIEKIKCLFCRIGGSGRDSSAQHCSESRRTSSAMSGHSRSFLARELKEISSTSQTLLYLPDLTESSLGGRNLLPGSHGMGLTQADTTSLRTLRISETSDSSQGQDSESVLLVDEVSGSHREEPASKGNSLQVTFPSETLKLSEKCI

For the compound `O=C(CCc1ccc(Cn2cccn2)cc1OCCc1ccc2ccccc2c1)NS(=O)(=O)c1ccccc1`, in test [1], affinity was put at a Ki of 0.5 nM. The IC50 in test [2] was 140 nM.
On the same counts, the results for `O=C(CCc1ccc(Cn2cccn2)cc1OCCc1ccc2ccccc2c1)NS(=O)(=O)c1ccccn1` are 1.6 nM and 190 nM.
In the test on Rattus norvegicus [3], `Cc1cn(Cc2ccc(Cl)cc2Cl)c2c(/C=C/C(=O)NS(=O)(=O)c3cc(Cl)c(Cl)s3)cc(F)cc12` returned an inhibition in vivo at 3 mg/kg of 70%.
In the case of `CN(CCOc1cc(Cn2cccn2)ccc1CCC(=O)NS(=O)(=O)c1ccc(F)c(F)c1)c1ccccc1`, the inhibition constant Ki in test [1] is 0.12 nM; in test [4] it was above 10000 nM; in test [5] it was 260 nM; in test [6], 3500 nM. Further, the IC50 in test [2] turned out to be 3.8 nM. Moreover, in the test with Rattus norvegicus [7], the inhibition in vivo at 1 mg/kg was 50%.
On to `N#Cc1cccc(S(=O)(=O)NC(=O)CCc2ccc(Cn3cccn3)cc2OCCc2ccc3ccccc3c2)c1`, for which, in [1], the inhibitory constant (Ki) was determined as 0.065 nM. Moreover, the half-maximal inhibitory concentration (IC50) in test [2] was 18 nM.
For `O=C(CCc1ccc(Cn2cccn2)cc1OCCOc1ccccc1)NS(=O)(=O)c1ccc(F)c(F)c1`, the Ki in test [1] is 0.27 nM; in [4] it was above 10000 nM; in test [5] it was 2800 nM; in [6], above 10000 nM. The 50% inhibitory concentration (IC50) in test [2] turned out to be 51 nM. The same compound registered an inhibition in vivo at 1 mg/kg in the test with Rattus norvegicus [7] of 28%.
For the compound `O=C(CCc1ccc(COc2cccnc2)cc1OCCc1ccc2ccccc2c1)NS(=O)(=O)c1ccc(F)c(F)c1`, the inhibitory constant (Ki) in test [1] is 0.16 nM; in test [4], above 10000 nM; in test [5], 1700 nM; in test [6] it was 710 nM. Further, the IC50 in [2] amounted to 0.4 nM. In the test on Rattus norvegicus [8], this compound came in with an inhibition in vivo at 0.3 mg/kg of 44%. This compound also showed an inhibition in vivo at 1 mg/kg with Rattus norvegicus [7] of 71%.
`Cc1ccc(S(=O)(=O)NC(=O)CCc2ccc(Cn3cccn3)cc2OCCc2ccc3ccccc3c2)o1` showed an inhibition constant (Ki) in [1] of 0.58 nM. Also, the IC50 in test [2] stood at 88 nM.
Take `O=C(CCc1ccc(CN2CCOCC2)cc1OCCc1ccc2ccccc2c1)NS(=O)(=O)c1ccc(F)c(F)c1`: the inhibitory constant (Ki) is 1.2 nM in test [1], above 10000 nM in [4], 5000 nM in test [5] and above 10000 nM in test [6]. Further, the IC50 in test [2] amounted to 47 nM. The compound also gave an inhibition in vivo at 1 mg/kg in the test on Rattus norvegicus [7] of 35%.
`N#Cc1cccc(OCc2ccc(CCC(=O)NS(=O)(=O)c3ccc(F)c(F)c3)c(OCCc3ccc4ccccc4c3)c2)c1`: the inhibition constant Ki in [1] was 0.51 nM; in test [4], above 10000 nM; in [5], above 10000 nM; in [6], 2300 nM. Besides, the IC50 in test [2] is 24 nM. For the same compound, the inhibition in vivo at 0.3 mg/kg in the test on Rattus norvegicus [8] worked out at 50%. In the test with Rattus norvegicus [7], testing at 1 mg/kg gave an inhibition in vivo of 92%. Further, the inhibition in vivo at 3 mg/kg in the test with Rattus norvegicus [3] stood at 66%.
Take `O=C(CCc1ccc(Cn2cccn2)cc1OCCc1cccc(N2CCOCC2)c1)NS(=O)(=O)c1ccc(F)c(F)c1`: the inhibitory constant (Ki) in test [1] was 0.54 nM; in test [4], above 10000 nM; in test [5] it was 560 nM; in [6], 3700 nM. The IC50 in test [2] came out at 6.4 nM. This compound also showed an inhibition in vivo at 1 mg/kg in the test on Rattus norvegicus [7] of 33%.
Compound `CS(=O)(=O)NC(=O)CCc1ccc(Cn2cccn2)cc1OCCc1ccc2ccccc2c1` had a Ki in test [1] of 22 nM. In addition, in [2], the IC50 is above 10000 nM.
`O=C(CCc1ccc(Cn2cccn2)cc1OCCc1ccc2ccccc2c1)NS(=O)(=O)c1ccc(Cl)c(Cl)c1` returned a Ki in test [1] of 0.45 nM. The IC50 in test [2] worked out at 7.8 nM.
Regarding `O=C(O)CCc1ccc(Cn2cccn2)cc1OCCc1ccc2ccccc2c1`, the Ki in [1] came to 21 nM.
Regarding `O=C(CCc1ccc(Cn2cccn2)cc1OCCc1ccc2ccccc2c1)NS(=O)(=O)c1cccnc1`, the Ki in test [1] worked out at 1 nM. In addition, in test [2], the IC50 amounted to 150 nM.
With `O=C(CCc1ccc(Cn2cccn2)cc1OCCc1ccccc1)NS(=O)(=O)c1ccc(F)c(F)c1`, the Ki was 0.2 nM in test [1], above 10000 nM in test [4], 1300 nM in test [5] and 2500 nM in test [6]. In addition, the IC50 in test [2] was determined as 59 nM. For the same compound, the inhibition in vivo at 0.3 mg/kg in the test on Rattus norvegicus [8] is 29%. Further, the inhibition in vivo at 1 mg/kg in the test with Rattus norvegicus [7] was found to be 51%.
In [1], `Cc1ccc(S(=O)(=O)NC(=O)CCc2ccc(Cn3cccn3)cc2OCCc2ccc3ccccc3c2)cc1Cl` had an inhibition constant Ki of 0.43 nM. In addition, in [2], the IC50 came out at 10 nM.
`CN(C)Cc1ccc(CCC(=O)NS(=O)(=O)c2ccc(F)c(F)c2)c(OCCc2ccc3ccccc3c2)c1`: the Ki was 8.2 nM in test [1], above 10000 nM in test [4], above 10000 nM in [5] and above 10000 nM in [6]. The IC50 in test [2] was found to be 24 nM. The compound further returned an inhibition in vivo at 1 mg/kg in the test on Rattus norvegicus [7] of 32%.
The compound `Cc1csc(S(=O)(=O)NC(=O)CCc2ccc(Cn3cccn3)cc2OCCc2ccc3ccccc3c2)n1` showed a Ki in test [1] of 0.35 nM. Further, the IC50 in test [2] was found to be 110 nM.
Consider `O=C(CCc1ccc(Cn2cccn2)cc1OCCc1ccc2ccccc2c1)NS(=O)(=O)c1ccc(F)c(F)c1`, for which the Ki in test [1] is 0.086 nM; in test [4] it was above 10000 nM; in [5], 2100 nM; in test [6], 2400 nM. Also, the IC50 in test [2] turned out to be 1.2 nM. In the test with Rattus norvegicus [8], the inhibition in vivo at 0.3 mg/kg was determined as 43%. Besides, the inhibition in vivo at 1 mg/kg in the test with Rattus norvegicus [7] came out at 76%. For the same compound, the inhibition entry with Rattus norvegicus [9] is “Dose-dependent effect”.
Compound `O=C(NCc1ccc(Cn2cccn2)cc1OCCc1ccc2ccccc2c1)NS(=O)(=O)c1ccccc1` had a Ki in test [1] of 15 nM. Moreover, in test [2], the half-maximal inhibitory concentration (IC50) turned out to be 820 nM.
On the same counts, the results for `O=C(CCc1ccc(Cn2cccn2)cc1OCCc1ccc2ccccc2c1)NS(=O)(=O)c1ccc(F)c(Cl)c1` are 0.22 nM and 5.5 nM.
On the same counts, the results for `O=C(NS(=O)(=O)CCc1ccc(Cn2cccn2)cc1OCCc1ccc2ccccc2c1)c1ccccc1` are 140 nM and above 10000 nM.
